Assay outcomes (PubChem BioAssay)
PPC-1+TRAIL kill – kills PPC-1 cancer cells in the presence of TRAIL; PPC-1 cells + TRAIL, ATPLite viability luminescence; AID 1443; cell killing (% activity), % at 4 µM or 5 µM; 220,000 tested, 0.41% active;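 active = cell killing above 50% in the first pass at 4 µM, then a duplicate retest at 5 µM averaging 50% or more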;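 also: plate controls were cells with TRAIL plus DMSO for no effect and medium-only wells lacking cells for full effect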
FLuc inh counter – counter-screen for luciferase assay inhibitors: firefly luciferase inhibition. P08659. ATPLite firefly luciferase biochemical luminescence, 10 min. inhibition, % at 10 µM. 200,000 tested, 1.5% active;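 active = inhibition above about 50% when tested at 10 µM, limit read from the data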
Target sequence (P08659 whole entry, looked up): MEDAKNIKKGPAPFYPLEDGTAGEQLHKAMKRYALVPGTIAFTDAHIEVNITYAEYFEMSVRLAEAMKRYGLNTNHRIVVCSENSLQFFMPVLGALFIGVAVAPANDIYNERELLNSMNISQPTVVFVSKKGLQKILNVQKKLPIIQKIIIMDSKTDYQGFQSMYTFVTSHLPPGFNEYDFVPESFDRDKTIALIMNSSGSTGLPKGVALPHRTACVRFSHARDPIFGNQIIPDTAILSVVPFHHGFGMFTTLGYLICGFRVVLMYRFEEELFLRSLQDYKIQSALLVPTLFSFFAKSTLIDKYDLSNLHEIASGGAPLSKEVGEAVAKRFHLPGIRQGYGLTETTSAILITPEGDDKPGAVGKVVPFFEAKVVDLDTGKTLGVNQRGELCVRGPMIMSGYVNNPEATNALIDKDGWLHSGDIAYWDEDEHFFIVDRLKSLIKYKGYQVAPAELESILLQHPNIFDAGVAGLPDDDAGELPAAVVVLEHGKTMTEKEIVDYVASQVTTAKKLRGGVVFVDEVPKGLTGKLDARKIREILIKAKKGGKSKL
hiPSC survival – hiPSC single-cell survival enhancement; ATPlite luminescence; 100% = ROCK inhibitor wells, 0% = DMSO; survival enhancement, % at 20 µM; 360,000 tested, 0.044% active; AID 602274; in the data active = survival enhancement above about 18%;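 also: cells exposed to compounds for 16 hours before the ATP read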
beta cell repl – MIN6 beta-cell proliferation induction | MIN6 cells proliferation, ATPlite luminescence, 48 h; cells starved in 0.2% serum; 100% = growth in 10% serum | proliferation, % at 10 µM | 330,000 tested, 0.29% active;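 active = compounds whose signal lies at least 3.5 SD above the mean of all wells on their plate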;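 also: 0% = DMSO-treated cells in low-serum medium and 100% = 10% serum control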
TRAIL sens C8 – sensitizes caspase-8 expressing cells to TRAIL. NB7+C8 cells + TRAIL, ATPlite viability luminescence. inhibition (viability loss, TRAIL sensitization), % at 10 µM. 360,000 tested, 1% active;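 active = compounds causing at least 50% loss of cell viability in the single-dose screen, relative to plate controls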
FLuc stim CS – firefly luciferase counter-screen for stimulation assays; activation factor at 10 µM; 200,000 tested, under 10 active; ATPlite luciferase biochemical, luminescence, 10 min; 0 = ATP-free wells, 1 = DMSO control;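 active = luciferase activation factor, scaled between plate controls, of at least 2 with compound at 10 µM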
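System: cell-free luciferase reagent; medium: PBS as buffer for the ATP substrate; doses: test compounds dosed from 2 mM stocks in 100% DMSO; incubation: 10 min, room temperature; measured by: luminescence from luciferase reaction; read-out: luciferase activation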
Numbers without * were called inactive; / = not tested or not shown. Shown are actives, neighbours in structure and some others; about 1.8% of the full set was active somewhere.

SMILES	PPC-1+TRAIL kill	FLuc inh counter	hiPSC survival	beta cell repl	TRAIL sens C8	FLuc stim CS
C=C(C)[C@@]12OC3(c4ccccc4)O[C@@H]1C1[C@@H]4O[C@]4(CO)[C@@H](O)[C@]4(O)C(=O)C(C)=C[C@H]4[C@@]1(O3)[C@H](C)[C@H]2OC(=O)/C=C/C=C/c1ccccc1 (stereo not given in full)	/	/	42*	-6	20	/
COC(=O)C[C@]1(C(=O)OC)CN(C#N)N(c2ccc(Cl)cc2)C12c1ccccc1-c1ccccc12	48	-5	-4	-4	91*	1.1
COc1ccc(N=Nc2c(O)[nH]c(=S)[nH]c2=O)cc1	11	59*	-1	-3	20	0.4
CCC(Oc1cc(Cl)ccc1Cl)C(=O)N1CCC2(CC1)OCCO2 (stereo not given)	/	/	0	-1	8	/
N#CC1c2ccccc2-n2nncc2CN1Cc1cc(Cl)cc(Cl)c1 (stereo not given)	/	/	-1	/	76*	/
CC12CCC3C(CCC4(O)CC(O)CCC34C=NO)C1(O)CCC2C1=COC(=O)C1 (stereo not given)	/	/	-2	/	69*	/
COc1ccc(CCNC2CCCCC2)cc1	16	-8	0	-1	-3	1.1
CC(=O)Nc1ccccc1C(=O)OCC(=O)Nc1ncccn1	/	/	0	-3	-10	/
CCN1CCN(Cc2cc3c(cc2[N+](=O)[O-])OCO3)CC1	/	/	0	-1	-7	/
CC1CC(C)CC(C)C(O)C(C#N)=CC=CCC(C2CCCC2C(=O)O)OC(=O)CC(O)C(C)C1 (stereo not given)	/	/	-3	/	66*	/
c1cc2c(cc1N1CCCCC1)CNCc1cnnn1-2	/	/	0	/	-9	/
CCS(=O)(=O)CCSP(=O)(OC)OC	/	/	0	/	8	/
COc1ccc(CN2Cc3cnnn3-c3ccccc3C2C#N)cc1 (stereo not given)	/	/	1	/	48	/
COc1ccc(C[C@H]2NC[C@H](O)[C@H]2OC(C)=O)cc1	/	/	-4	-8	86*	/
CCOC(=O)[C@]12Cc3cc(Cl)ccc3[C@H]1N(Cc1ccccc1)C(=O)c1cc(OC)ccc12	/	/	-2	/	89*	/
Cc1ccccc1-n1c(/C=C/c2ccccn2)nc2ccccc2c1=O	22	/	0	3	-13	/
O=c1[nH]c(=S)[nH]c(O)c1N=Nc1ccc(OC(F)F)cc1	26	57*	-1	-2	26	0.4
O=C1NC(=O)C(CCc2ccncc2)(CCc2ccccn2)C(=O)N1c1ccc(Br)cc1 (stereo not given)	/	0	-1	1	-3	1
CCOC(=O)[C@]12Cc3cc4ccccc4cc3[C@H]1N(Cc1ccccc1)C(=O)c1ccccc12	/	/	-1	/	67*	/
CN1CCN(c2nc3ccccn3c(=O)c2C=C2C(=O)N(C)C(=O)N(C)C2=O)CC1	-10	-4	2	0	2	1
CS(=O)(=O)N1Cc2cnnn2-c2ccccc2C1C#N (stereo not given)	/	/	1	/	-11	/
CN(C)C(=O)Oc1ccc(OCc2nc3ccccc3[nH]2)cc1	46	80*	-3	-4	68*	0.2
CCOC(=O)[C@]12Cc3cc(Cl)ccc3[C@H]1N(C1CCCCC1)C(=O)c1ccccc12	/	/	-2	/	96*	/
COC(=O)[C@@H]1[C@@H](C(=O)OC)C2(c3ccccc3-c3ccccc32)N(c2ccc(Cl)cc2)N1C#N	26	-3	-3	-4	92*	1
CCCCCN1C(=O)c2cc(OC)ccc2[C@@]2(C(=O)OCC)Cc3cc(Cl)ccc3[C@@H]12	/	/	-2	/	85*	/
SMILES	PPC-1+TRAIL kill	FLuc inh counter	hiPSC survival	beta cell repl	TRAIL sens C8	FLuc stim CS
CNC(=O)Oc1cccc(-c2cn3cc(OC(=O)NC)ccc3n2)c1	-8	73*	-2	/	15	0.3
COc1ccccc1NC(=O)c1cn(CCC#N)nc1-c1ccc(F)cc1	/	/	1	0	-13	/
Cc1cc(C)n2nc(C)[n+](C)c2n1	-2	0	-1	-1	-7	1
Cn1c(O)c(C=NCCCNC2CCCCC2)c(=O)n(C)c1=O	-4	-4	2	0	0	1
CC(C)(C)n1cc(C(=O)c2ccccc2OCCCF)cn1	/	/	-1	-3	-1	/
CC1OC(OC2C=C3CCC4C(CCC5(C)C(c6ccc(=O)oc6)CCC45O)C3(C)CC2)C(O)C(OC2OC(CO)C(O)C(O)C2O)C1O (stereo not given)	/	/	-3	/	75*	/
C[C@]12CCC3C(CCC4=CC(O)CC[C@@]43/C=N/O)C1(O)CCC2C1=CC(=O)OC1 (stereo not given in full)	/	/	0	1	52*	/
O=c1[nH]c2ccccc2n1C1CCN(C(c2cc3ccccc3o2)c2nnnn2Cc2ccccc2)CC1 (stereo not given)	/	/	1	/	87*	/
O=C(CCc1ccccc1)N1Cc2cc(N3CCCCC3)ccc2-n2nncc2C1	/	/	1	/	-6	/
CCOC(=O)[C@]12Cc3cc4ccccc4cc3[C@H]1N(Cc1ccccc1)C(=O)c1cc(OC)ccc12	/	/	-2	/	64*	/
CCCCn1c(=O)c(C=Nc2cc([N+](=O)[O-])ccc2OC)c(O)n(CCCCl)c1=O	-8	-4	1	-3	-7	1
CC(=O)OC1CC(OC2C(O)CC(OC3C(O)CC(OC4CCC5(C)C(CCC6C5CCC5(C)C(C7=CC(=O)OC7)C(O)CC65O)C4)OC3C)OC2C)OC(C)C1OC1OC(CO)C(O)C(O)C1O (stereo not given)	/	/	-3	/	62*	/
Cc1ccc(-n2c(=O)[nH]c3ccccc3c2=O)cc1[N+](=O)[O-]	/	/	1	/	5	/
CC1OC(OC2C(O)CC(OC3C(O)CC(OC4CCC5(C)C(CCC6C5CCC5(C)C(C7=CC(=O)OC7)C(O)CC65O)C4)OC3C)OC2C)CC(O)C1O (stereo not given)	/	/	-2	/	60*	/
CCOC(=O)[C@]12Cc3cc(OC)ccc3[C@H]1N(C(C)C)C(=O)c1cc(OC)ccc12	/	/	-1	/	55*	/
O=C(Cn1cnc2ccccc2c1=O)NCC(=O)N1CCC2(CC1)OCCO2	-1	-5	-3	0	-9	1.1
CCOC(=O)[C@]12Cc3cc(OC)ccc3[C@H]1N(C1CCCCC1)C(=O)c1ccccc12	/	/	-1	/	85*	/
C[C@]12CC[C@H]3[C@@H](CC[C@]4(O)C[C@@H](O)CC[C@]34C=O)[C@@]1(O)CC[C@@H]2C1=CC(=O)OC1	/	/	-3	-4	61*	/
Cc1cc(=O)oc2cc(OCC(=O)N3CCN(C(C)c4ccccc4)CC3)c(Cl)cc12 (stereo not given)	/	/	0	-2	5	/
CCN1CCN(Cc2cc(C(C)(C)C)c(O)c(C(C)(C)C)c2)CC1	5	0	/	0	/	1
CCOC(=O)[C@]12Cc3cc(Cl)ccc3[C@H]1N(CC(=O)OC)C(=O)c1ccccc12	/	/	-1	/	58*	/
CCOC(=O)[C@]12Cc3cc(OC)c(OC)cc3[C@H]1N(Cc1ccccc1)C(=O)c1ccccc12	/	/	-2	/	2	/
NC1C2CN3CCN(C2)CC1(c1ccccc1)C3 (stereo not given)	-7	/	0	3	3	/
